Consider three molecules from ChEMBL document CHEMBL3259739, “Synthesis and structure-activity relationship of trisubstituted thiazoles as Cdc7 kinase inhibitors” (Eur J Med Chem, 2014).

The residual activity is what remains of the control signal, in per cent.

Test [1] deals with cAMP-dependent protein kinase catalytic subunit alpha (Homo sapiens) (UniProt P17612). Put plainly: Inhibition of PKACalpha (unknown origin) at 1 uM relative to control. Particulars: values are per cent of control. Summed up:
(§1)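 KinomeSCAN competitive binding panel of 100 kinases; compounds tested at 1 µM in duplicate; read-out is percent […] control.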

Test [2] has as its target Receptor-interacting serine/threonine-protein kinase 2 (Homo sapiens) (UniProt O43353). Put plainly: Inhibition of RIPK2 (unknown origin) at 1 uM relative to control. Particulars: values are per cent of control. The method in brief: as §1
In test [3] the target is T1, Serine/threonine-protein kinase TAO2 (Homo sapiens) (UniProt Q9UL54).
T1 sequence (whole entry): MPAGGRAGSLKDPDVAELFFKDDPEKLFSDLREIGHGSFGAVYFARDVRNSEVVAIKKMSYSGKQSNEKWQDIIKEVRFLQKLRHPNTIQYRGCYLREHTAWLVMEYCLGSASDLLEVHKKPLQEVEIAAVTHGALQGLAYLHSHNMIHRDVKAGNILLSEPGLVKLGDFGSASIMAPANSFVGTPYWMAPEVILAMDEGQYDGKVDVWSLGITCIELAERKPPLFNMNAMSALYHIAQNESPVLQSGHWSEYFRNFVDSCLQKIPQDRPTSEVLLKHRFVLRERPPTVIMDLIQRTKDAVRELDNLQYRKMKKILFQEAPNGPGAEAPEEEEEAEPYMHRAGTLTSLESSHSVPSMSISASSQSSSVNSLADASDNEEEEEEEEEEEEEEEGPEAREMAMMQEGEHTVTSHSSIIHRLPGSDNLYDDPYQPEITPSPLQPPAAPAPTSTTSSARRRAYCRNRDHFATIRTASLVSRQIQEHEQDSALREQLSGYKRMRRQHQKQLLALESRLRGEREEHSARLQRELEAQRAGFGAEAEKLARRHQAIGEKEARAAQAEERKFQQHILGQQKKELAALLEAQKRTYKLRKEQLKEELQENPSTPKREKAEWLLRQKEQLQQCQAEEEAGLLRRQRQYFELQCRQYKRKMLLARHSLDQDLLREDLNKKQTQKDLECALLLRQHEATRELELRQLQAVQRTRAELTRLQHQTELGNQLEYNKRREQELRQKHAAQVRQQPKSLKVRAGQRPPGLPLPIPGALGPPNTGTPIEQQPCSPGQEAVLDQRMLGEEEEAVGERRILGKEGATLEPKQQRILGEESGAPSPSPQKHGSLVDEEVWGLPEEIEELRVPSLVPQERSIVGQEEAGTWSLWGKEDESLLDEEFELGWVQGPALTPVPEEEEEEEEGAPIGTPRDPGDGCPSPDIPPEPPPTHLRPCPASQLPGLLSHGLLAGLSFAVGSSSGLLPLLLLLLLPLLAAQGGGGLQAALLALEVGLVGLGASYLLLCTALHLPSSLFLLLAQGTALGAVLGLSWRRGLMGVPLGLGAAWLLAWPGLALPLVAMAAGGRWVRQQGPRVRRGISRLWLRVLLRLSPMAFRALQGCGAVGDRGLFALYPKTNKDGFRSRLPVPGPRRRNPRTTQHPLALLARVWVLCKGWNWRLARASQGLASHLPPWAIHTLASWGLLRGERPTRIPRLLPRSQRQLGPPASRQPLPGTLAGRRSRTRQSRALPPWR
Put plainly: Inhibition of TAOK2 (unknown origin) at 1 uM relative to control. Conditions: values are per cent of control. Summed up:
as §1

Test [4] concerns the target T2, Serine/threonine-protein kinase TBK1 (Homo sapiens) (UniProt Q9UHD2).
T2 sequence (whole entry): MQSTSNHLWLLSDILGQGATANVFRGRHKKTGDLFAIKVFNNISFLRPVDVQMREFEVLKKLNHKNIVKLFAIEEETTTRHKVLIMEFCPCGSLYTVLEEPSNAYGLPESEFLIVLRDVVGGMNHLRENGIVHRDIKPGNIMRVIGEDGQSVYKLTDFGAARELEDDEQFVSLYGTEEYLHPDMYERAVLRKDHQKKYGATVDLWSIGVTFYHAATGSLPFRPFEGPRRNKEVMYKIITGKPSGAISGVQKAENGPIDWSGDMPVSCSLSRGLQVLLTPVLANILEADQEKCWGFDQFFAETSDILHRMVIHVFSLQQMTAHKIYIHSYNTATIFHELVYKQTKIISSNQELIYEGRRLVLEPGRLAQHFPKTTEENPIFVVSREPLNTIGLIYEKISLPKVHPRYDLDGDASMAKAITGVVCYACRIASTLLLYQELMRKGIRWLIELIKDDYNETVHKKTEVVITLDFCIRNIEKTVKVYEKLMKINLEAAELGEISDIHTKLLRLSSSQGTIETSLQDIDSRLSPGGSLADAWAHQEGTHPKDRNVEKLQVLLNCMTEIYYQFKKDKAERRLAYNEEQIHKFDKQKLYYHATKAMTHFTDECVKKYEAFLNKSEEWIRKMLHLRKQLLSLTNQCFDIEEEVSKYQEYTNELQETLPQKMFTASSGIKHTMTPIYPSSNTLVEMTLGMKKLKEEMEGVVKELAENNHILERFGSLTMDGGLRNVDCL
Put plainly: Inhibition of TBK1 (unknown origin) at 1 uM relative to control. Particulars: values are per cent of control. Summed up:
as §1

Test [5] deals with ALK tyrosine kinase receptor (Homo sapiens) (UniProt Q9UM73). Put plainly: Inhibition of ALK (unknown origin) at 1 uM relative to control; values are per cent of control.

Each structure is given as a SMILES string.

Sequence of Receptor-interacting serine/threonine-protein kinase 2 (Homo sapiens) (O43353 whole entry): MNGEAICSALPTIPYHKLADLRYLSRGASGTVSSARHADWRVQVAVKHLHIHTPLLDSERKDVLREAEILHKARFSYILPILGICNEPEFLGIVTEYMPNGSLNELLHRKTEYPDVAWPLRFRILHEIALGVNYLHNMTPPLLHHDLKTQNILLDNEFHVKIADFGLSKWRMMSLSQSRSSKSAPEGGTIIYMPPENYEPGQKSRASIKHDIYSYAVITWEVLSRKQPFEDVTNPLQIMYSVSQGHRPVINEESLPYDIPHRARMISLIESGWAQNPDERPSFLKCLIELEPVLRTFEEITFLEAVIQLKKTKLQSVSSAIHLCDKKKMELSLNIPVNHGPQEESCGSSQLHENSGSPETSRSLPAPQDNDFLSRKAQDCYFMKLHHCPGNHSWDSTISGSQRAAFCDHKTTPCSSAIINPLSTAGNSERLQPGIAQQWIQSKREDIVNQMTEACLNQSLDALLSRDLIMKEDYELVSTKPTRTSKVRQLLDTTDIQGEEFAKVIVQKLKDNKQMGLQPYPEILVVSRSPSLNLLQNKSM
Sequence of ALK tyrosine kinase receptor (Homo sapiens) (Q9UM73 19-1620 limits assumed): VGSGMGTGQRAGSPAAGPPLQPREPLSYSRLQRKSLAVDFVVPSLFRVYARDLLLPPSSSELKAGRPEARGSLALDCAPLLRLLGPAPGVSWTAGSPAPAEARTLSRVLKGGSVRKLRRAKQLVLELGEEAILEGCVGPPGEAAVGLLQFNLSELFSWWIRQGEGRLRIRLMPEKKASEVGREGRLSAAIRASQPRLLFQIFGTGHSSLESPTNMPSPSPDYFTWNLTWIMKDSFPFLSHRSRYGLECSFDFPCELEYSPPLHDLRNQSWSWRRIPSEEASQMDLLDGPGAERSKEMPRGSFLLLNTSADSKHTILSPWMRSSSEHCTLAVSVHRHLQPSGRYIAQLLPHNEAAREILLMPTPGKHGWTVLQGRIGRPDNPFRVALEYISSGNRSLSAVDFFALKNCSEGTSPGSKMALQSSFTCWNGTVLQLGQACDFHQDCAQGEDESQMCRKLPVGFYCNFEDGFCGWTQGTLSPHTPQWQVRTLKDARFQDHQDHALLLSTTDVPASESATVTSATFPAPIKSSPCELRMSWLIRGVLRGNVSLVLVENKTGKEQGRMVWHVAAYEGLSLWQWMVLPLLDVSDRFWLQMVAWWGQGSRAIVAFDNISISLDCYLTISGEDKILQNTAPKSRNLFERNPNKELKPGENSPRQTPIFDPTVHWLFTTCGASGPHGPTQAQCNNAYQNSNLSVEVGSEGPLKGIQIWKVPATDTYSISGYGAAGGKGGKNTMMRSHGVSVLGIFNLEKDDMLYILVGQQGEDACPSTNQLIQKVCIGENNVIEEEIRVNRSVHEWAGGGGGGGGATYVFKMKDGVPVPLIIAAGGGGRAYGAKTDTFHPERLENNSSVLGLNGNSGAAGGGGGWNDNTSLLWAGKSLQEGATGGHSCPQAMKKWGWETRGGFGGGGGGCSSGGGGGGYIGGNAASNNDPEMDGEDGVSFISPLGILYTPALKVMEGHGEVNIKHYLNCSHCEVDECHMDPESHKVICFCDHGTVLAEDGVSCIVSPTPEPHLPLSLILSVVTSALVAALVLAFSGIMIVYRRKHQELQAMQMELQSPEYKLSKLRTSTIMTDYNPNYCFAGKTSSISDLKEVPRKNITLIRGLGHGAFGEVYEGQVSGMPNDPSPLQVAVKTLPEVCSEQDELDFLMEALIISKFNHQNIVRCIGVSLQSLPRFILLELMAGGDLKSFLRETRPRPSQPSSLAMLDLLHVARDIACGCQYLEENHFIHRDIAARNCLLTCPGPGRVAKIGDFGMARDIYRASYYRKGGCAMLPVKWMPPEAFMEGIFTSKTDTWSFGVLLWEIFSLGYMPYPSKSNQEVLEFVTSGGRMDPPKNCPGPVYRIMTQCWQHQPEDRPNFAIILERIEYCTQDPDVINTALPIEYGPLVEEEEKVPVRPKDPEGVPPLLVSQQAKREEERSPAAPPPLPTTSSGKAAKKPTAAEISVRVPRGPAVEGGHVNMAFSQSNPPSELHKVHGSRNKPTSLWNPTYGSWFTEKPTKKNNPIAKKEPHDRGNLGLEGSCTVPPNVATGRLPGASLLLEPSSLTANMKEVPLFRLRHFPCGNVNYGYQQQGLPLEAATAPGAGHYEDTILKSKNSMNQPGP

As for `CCOC(=O)c1sc(-c2ccncc2)nc1O`, the residual binding, % of control in test [1] was 100%; in test [2], 99%; in test [3], 100%; in test [4], 100%. Further, the residual activity in test [5] was 86%.

Turning to `NC(=O)c1sc(-c2ccnc(N)n2)nc1-c1ccc(Cl)cc1Cl`, the residual binding, % of control in test [1] was 69%; in test [2], 82%; in test [3], 55%; in test [4], 85%. Also, in test [5], the residual activity was 100%.

Turning to `COc1ccc(-c2nc(-c3ccnc(N)n3)sc2C(N)=O)c(Cl)c1`, the residual binding, % of control in test [1] came out at 70%; in test [2], 96%; in test [3] it was 25%; in test [4], 100%. The residual activity in test [5] amounted to 63%.
